# GASC1 inh: blocks human GASC-1 (KDM4C) demethylase activity. GST-KDM4C 2-372, H3K9me3 peptide, LANCE TR-FRET. inhibition, % at 12.5 µM. Q9H3R0. 96,000 tested, 0.15% active. AID 720574;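 active means mean replicate inhibition above about 25%, with at least 55% of replicates also reaching it, limit read from the data, passing the limit was not always enough; inconclusive means only one of those two conditions met; inactive means neither condition met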
# Target sequence (Q9H3R0 2-372 limits assumed): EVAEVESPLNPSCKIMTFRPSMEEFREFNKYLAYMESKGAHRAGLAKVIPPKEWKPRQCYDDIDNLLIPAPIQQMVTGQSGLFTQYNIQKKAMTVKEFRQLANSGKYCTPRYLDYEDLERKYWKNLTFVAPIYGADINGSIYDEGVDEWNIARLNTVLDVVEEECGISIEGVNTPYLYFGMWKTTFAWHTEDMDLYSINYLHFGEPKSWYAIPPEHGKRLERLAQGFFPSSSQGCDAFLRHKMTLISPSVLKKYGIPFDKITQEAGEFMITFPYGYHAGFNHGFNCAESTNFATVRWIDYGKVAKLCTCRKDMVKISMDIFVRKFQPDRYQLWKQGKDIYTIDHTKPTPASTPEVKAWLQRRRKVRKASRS
#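 Material: N-terminal GST-fused human GASC-1 (KDM4C) fragment, residues 2-372. Input: 10 nM enzyme. Incubation: enzyme reaction 30 min, then detection 60 min, both room temperature. Doses: one test concentration per compound. Read-out basis: inhibition from TR-FRET ratio decrease. Detection: LANCE TR-FRET, excitation 340 nm, emissions 618 and 671 nm.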
# T cruzi growth-1: T. cruzi proliferation inhibition. T. cruzi beta-gal in NIH3T3, GalScreen luminescence, 90 h. inhibition, % at 8.34 µM. 77,000 tested, 5.9% active;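 active means mean inhibition above about 93%, with at least 55% of replicates each passing it, limit read from the data, passing the limit was not always enough; inconclusive means only one of those two conditions holds; inactive means neither condition holds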
# IDH1 R132H inh: inhibitors of human IDH1 R132H | O75874 | IDH1 R132H reductase, diaphorase/resazurin fluorescence, 60 min | inhibition, % at 10 µM | 70,000 tested, 0.18% active | AID 624101; in the data active means inhibition above about 34%; inconclusive means no clear call, values can overlap the other calls; inactive means below about 11%;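 further: 0% = DMSO and 100% = no enzyme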
# T cruzi growth-2: Trypanosoma cruzi proliferation inhibition | shares compounds with T cruzi growth-1 | T. cruzi beta-gal in NIH3T3, GalScreen luminescence, 90 h | 5,600 tested, 72% active | AID 651739 | inhibition, % at 8.35 µM;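 active means mean replicate inhibition above about 95% and at least 55% of replicates individually reaching it, limit read from the data; inconclusive means only one of the two criteria is met; inactive means neither criterion is met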
# T cruzi growth-3: Trypanosoma cruzi proliferation inhibition | shares compounds with T cruzi growth-1 | T. cruzi beta-gal in NIH3T3, GalScreen luminescence, 90 h | inhibition, % at 2.09 µM | 5,600 tested, 21% active;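 active means mean inhibition above about 95%, with at least 55% of replicates also reaching it, limit read from the data; inconclusive means meets just one of the two conditions; inactive means meets neither condition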;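 further: plate controls were neutral control median for no effect and positive control median for full effect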
# 3T3 cytotox: NIH/3T3 (mouse) viability loss; shares compounds with T cruzi growth-1; NIH/3T3 viability, CellTiter-Glo ATP luminescence, 90 h; cytotoxicity (signal decrease), % at 8.35 µM; 5,600 tested, 14% active; AID 651742;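 active means mean signal decrease across replicates above about 35% based on untreated-well scatter, with enough replicates individually passing, limit read from the data; inconclusive means no rule stated though some were filed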;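 further: 0% = median of neutral control wells and 100% = median of positive control wells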
# 3T3 cytotox 2: cytotoxicity in mouse NIH/3T3 fibroblasts; shares compounds with T cruzi growth-1; NIH/3T3 viability, CellTiter-Glo ATP luminescence, 90 h; inhibition, % at 24.9 µM; 5,600 tested, 56% active;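 active means mean loss of cell viability signal at or above a set limit, and enough replicates individually reaching it; inconclusive means meets only the mean limit or only the replicate share; inactive means meets neither condition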;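 further: 0% = median of neutral control wells and 100% = median of positive control wells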
# An asterisk follows results filed as active; ? = inconclusive; / = no result given. The full list was thinned out, with hits kept by preference.
SMILES,GASC1 inh,T cruzi growth-1,IDH1 R132H inh,T cruzi growth-2,T cruzi growth-3,3T3 cytotox,3T3 cytotox 2
COc1ccc(-c2ccc3c(c2)[C@@H]2[C@@H](CCN2S(=O)(=O)C2=NC(C)C=N2)[C@@H](CO)N3C)cc1 (some centres undefined),3,?,/,103*,80,-17,-1
CC(O)CNS(=O)(=O)c1cccc([N+](=O)[O-])c1 (centres undefined),/,/,1,/,/,/,/
C[C@@H]1CN([C@H](C)CO)C(=O)c2cc(C#CC3CCCC3)cnc2O[C@@H]1CN(C)S(=O)(=O)c1cccc(F)c1,-3,117,/,/,/,/,/
C[C@@H]1CN([C@H](C)CO)S(=O)(=O)c2ccc(C#Cc3cccc(F)c3)cc2O[C@@H]1CN(C)S(=O)(=O)c1ccccc1F,-1,104*,0,102*,113*,25,40*
COc1ccc(C(C)C)cc1S(=O)(=O)Nc1cccc(C(=O)O)c1,/,/,0,/,/,/,/
O=C(CN1CCOCC1)N1CC[C@@H]2[C@H]1c1cc(-c3ccccc3)ccc1N[C@@H]2CO,0,?,/,98*,14,-17,5
C[C@@H]1CCCCO[C@H](CN(C)S(=O)(=O)c2ccc(F)cc2)[C@H](C)CN([C@@H](C)CO)C(=O)c2cc(NS(=O)(=O)c3ccc(F)cc3)ccc2O1,-3,110*,/,113*,81,2,4
CCCC#Cc1ccc2c(c1)O[C@H](CN(C)CCC)[C@H](C)CN([C@H](C)CO)S2(=O)=O,6,62,0,/,/,/,/
C[C@@H]1CCCCO[C@H](CN(C)C(=O)Cc2ccccc2)[C@H](C)CN([C@H](C)CO)C(=O)c2cc(NC(=O)Nc3ccccc3)ccc2O1,0,103*,0,98*,16,-10,-15
O=C(NCC(O)c1ccccc1)c1ccc(Cl)c(S(=O)(=O)N2CCOCC2)c1 (centres undefined),/,/,0,/,/,/,/
Cc1noc(C)c1S(=O)(=O)Nc1ccc2c(c1)C(=O)N([C@@H](C)CO)C[C@@H](C)[C@@H](CN(C)Cc1ccc(C(=O)O)cc1)OCCCC[C@H](C)O2,2,-25,/,/,/,/,/
C/C=C/c1ccc([C@H]2[C@@H](CO)N3CCCCN(C(=O)Nc4ccccc4F)C[C@H]23)cc1,0,97*,/,100*,52,9,70*
C[C@@H]1CCCCO[C@@H](CN(C)CC2CC2)[C@@H](C)CN([C@H](C)CO)C(=O)c2cc(NC(=O)Nc3ccccc3)ccc2O1,-1,97*,/,39,3,-2,7
N#C[C@@H]1[C@H](c2ccc(C#CC3CCCCC3)cc2)[C@@H](CO)N1C(=O)Cc1ccccn1,0,99*,/,96*,103*,2,99*
N#C[C@H]1[C@H](c2ccc(C#CCC3CCCC3)cc2)[C@@H](CO)N1C(=O)CN1CCOCC1,-1,83,/,/,/,/,/
O=S(=O)(c1ccccc1)N1C[C@H]2[C@@H](c3ccccc31)[C@H](CO)N2Cc1ccc2c(c1)OCO2,2,?,/,93,42,-5,3
CN(C)c1ccc2c(c1)[C@H]1C[C@H](CC(=O)NCc3ccc4c(c3)OCO4)O[C@H](CO)[C@H]1O2,8,85,-3,/,/,/,/
CCCC#Cc1cnc2c(c1)C(=O)N([C@H](C)CO)C[C@@H](C)[C@@H](CN(C)C(=O)Cc1ccncc1)O2,-1,-23,1,/,/,/,/
CCOc1ccc(-c2nnc(SCC(=O)O)n2-c2ccccc2)cc1,/,/,7,/,/,/,/
O=C(Nc1ccc(F)cc1)N[C@@H]1CC[C@@H](CCNS(=O)(=O)c2cccc(Cl)c2)O[C@@H]1CO,1,-11,0,/,/,/,/
N#Cc1ccc(-c2ccc3c(c2)[C@H]2[C@H](CCN2C(=O)c2ccccc2F)[C@H](CO)N3)cc1,1,88,/,/,/,/,/
O=C(CC1(O)C(=O)N(Cc2ccccc2)c2ccccc21)c1ccccc1[N+](=O)[O-] (centres undefined),/,/,2,/,/,/,/
O=C(Nc1ccccc1)N1CCCCN2[C@H](CO)[C@@H](c3ccc(C#Cc4cccnc4)cc3)[C@H]2C1,-1,-4,/,/,/,/,/
COc1ccc(-c2cc(=O)oc3cc(OC(C(=O)O)c4ccccc4)ccc23)cc1 (centres undefined),/,/,2,/,/,/,/
Cc1nn(Cc2ccc(Br)cc2)c(C)c1NC(=O)Cn1nc(C(F)(F)F)c2c1CCCCC2,/,/,0,/,/,/,/
SMILES,GASC1 inh,T cruzi growth-1,IDH1 R132H inh,T cruzi growth-2,T cruzi growth-3,3T3 cytotox,3T3 cytotox 2
Cc1ccc(N(CC(=O)Nc2cc(Cl)ccc2Cl)S(C)(=O)=O)cc1C,/,/,0,/,/,/,/
COc1ccccc1NC(=O)C1=C(C)Nc2ncnn2C1c1ccccc1OCc1ccccc1 (centres undefined),/,/,0,/,/,/,/
COc1cccc(NC(=O)N(C)C[C@@H]2Oc3cc(C#Cc4ccncc4)ccc3S(=O)(=O)N([C@@H](C)CO)C[C@@H]2C)c1,-2,49,/,/,/,/,/
COC(=O)c1sccc1NC(=O)c1cc(-c2ccccn2)nc2ccc(Br)cc12,/,/,0,/,/,/,/
Cc1ccc(NC(=O)CSc2nnnn2-c2ccc(F)cc2)cc1C,/,/,0,/,/,/,/
COc1ccc(Cl)cc1NC(=O)CN(C)S(=O)(=O)c1c(C)cc(C)cc1C,/,/,0,/,/,/,/
CCS(=O)(=O)N1CCCCN2[C@H](CO)[C@@H](c3ccc(C#Cc4ccccn4)cc3)[C@@H]2C1,0,86,/,/,/,/,/
C[C@@H]1CN([C@@H](C)CO)C(=O)c2cc(NC(=O)Nc3ccc(F)cc3)ccc2O[C@@H](C)CCCCO[C@H]1CN(C)S(=O)(=O)c1cccs1,0,56,-1,/,/,/,/
COc1ccc(S(=O)(=O)N2CC[C@H]3[C@@H](CO)N(C)c4ccc(C5=CCCCC5)cc4[C@H]32)cc1,4,?,/,90,108*,10,70*
O=C(c1ccccc1F)N1CC[C@H]2[C@H](CO)Nc3ccc(C#Cc4ccccc4)cc3[C@H]21,-1,108*,/,111*,81,20,?
C[C@H]1CN([C@@H](C)CO)C(=O)c2cc(C#CC3CC3)cnc2O[C@@H]1CN(C)C(=O)Cc1ccccn1,4,35,-6,/,/,/,/
Cc1cc(C)c(NC(=O)CN(c2ccc(Cl)cc2C)S(C)(=O)=O)c(C)c1,/,/,0,/,/,/,/
C[C@@H]1CN([C@@H](C)CO)C(=O)c2cc(NC(=O)C3CCCCC3)ccc2O[C@@H](C)CCCCO[C@H]1CN(C)Cc1ccc(C(F)(F)F)cc1,15,?,/,89,116*,26,7
COc1ccc(-c2ccc3c(c2)[C@@H]2[C@@H](CCN2C(=O)c2cnccn2)[C@H](CO)N3)cc1,0,?,/,112*,85,-9,-32
Cc1ccccc1-c1ccc([C@H]2[C@H](CO)N3CCCCN(C(=O)Nc4ccc(F)cc4)C[C@@H]23)cc1,-1,109*,/,96*,88,42*,106*
COc1ccccc1NC(=O)Cn1cc(C(=O)c2ccccc2F)c2ccccc21,/,/,0,/,/,/,/
C[C@@H]1CCCCO[C@H](CN(C)CC2CCCCC2)[C@H](C)CN([C@H](C)CO)C(=O)c2cc(NC(=O)c3ccccc3)ccc2O1,3,118*,4,114*,65,15,105*
Cc1ccc(C(=O)Nc2ccccc2C(=O)N2CCCC2)cc1S(=O)(=O)N1CCOCC1,/,/,0,/,/,/,/
C[C@@H]1CN([C@@H](C)CO)C(=O)c2cccc(NC(=O)c3ccncc3)c2O[C@@H]1CN(C)Cc1ccccc1,0,45,/,/,/,/,/
Cc1ccc(S(=O)(=O)Nc2ccc3c(c2)C(=O)N([C@H](C)CO)C[C@H](C)[C@@H](CN(C)C(=O)Nc2cccc4ccccc24)OCCCC[C@H](C)O3)cc1,-1,99*,/,110*,105*,-28,-9
